Screening results from PubChem BioAssay.
In the library only some 2.1% were active in any assay of this set; here they are far more common.
Shn3 3UTR inh: inhibitors of Schnurri-3 3'UTR reporter in osteoblasts | Clone20 osteoblast Shn3 3'UTR firefly luciferase, 24 h | inhibition, % at 12.5 µM | 0.52% of 360,000 active | AID 588674;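 active = mean inhibition of at least 75% with every replicate also reaching 75%; inconclusive = mean inhibition at least 75% but some replicate below; inactive = mean inhibition below 75%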;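 note: 0% = median of neutral control wells and 100% = pilot-screen positive control compound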
PAX8 inh HTS: lowers PAX8-driven luciferase in RMG-I cells; RMG-I TPO-luciferase reporter, SteadyGlo, 24 h; inhibition, % at 12.6 µM; 1.2% of 360,000 active; AID 652154;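 active = mean replicate inhibition at least 60% with every replicate also reaching 60%; inconclusive = only one of the two criteria is met; inactive = mean below 60% and not all replicates reaching 60%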;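 note: luciferase light reporting Pax8 driven TPO promoter activity; plate controls were median of neutral control wells for no effect and mitoxantrone controls for full effect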
FN deposit inh: fibronectin deposition inhibition; AH1F fibroblasts, Alexa488-fibronectin deposition fluorescence, overnight; 0.086% of 350,000 active; inhibition, % at 12.6 µM;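 active = mean inhibition across replicates of 30% or more, regardless of how many single replicates reach that level; inconclusive = mean under 30% yet at least half of replicates reach 30%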;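 note: positive control wells lacked labelled fibronectin entirely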
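material = AH1F fibroblast monolayer depositing Alexa488-labelled fibronectin into matrix | amount = 10000 AH1F cells/well | buffer or medium = DMEM plus 2% serum, read in PBS | incubation = 1 h cell adhesion before compound, then overnight fibronectin incubation | detection = fluorescence at 485 nm excitation, 525 nm emission | evaluation = percent inhibition as loss of matrix-bound fibronectin fluorescence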
aSyn 5UTR inh: 5' untranslated region of α-synuclein, MLPCN primary screen. alpha-synuclein 5'UTR reporter, inhibitor activity. inhibition, % (tested at 7.5 µM). 0.82% of 300,000 active. AID 1813; in the data active = inhibition above about 60%; inconclusive = no clear call, values can overlap the other calls;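 note: H4 neuroglioblastoma cells stably carrying SNCA 5'UTR luciferase fusion; 0% = DMSO wells and 100% = positive control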
EWS-Fli block: EWS/Fli transcriptional activity inhibition | A673 NR0B1-luciferase reporter, viability-normalised | inhibition, % at 12.6 µM | 0.67% of 350,000 active | AID 651661;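 active = mean inhibition of at least 50% after viability correction, with every replicate also passing that limit; inconclusive = mean reaches 50% but only one of two replicates passes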;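 note: firefly luciferase signal divided by Alamar Blue viability fluorescence both relative to DMSO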
LMP1 NFkB inh: inhibitors of Epstein-Barr LMP1-induced NF-kappaB reporter; AID 504558; inhibition, % at 12.5 µM; LMP1-induced NF-kappaB luciferase reporter cells, luminescence; 0.69% of 350,000 active; in the data active = inhibition above about 41%; inconclusive = no clear call, values can overlap the other calls;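 note: 0% = neutral control wells and 100% = reference inhibitor control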
The depositor's hits bear a star; ? = inconclusive; · = no result given.

SMILES | Shn3 3UTR inh | PAX8 inh HTS | FN deposit inh | aSyn 5UTR inh | EWS-Fli block | LMP1 NFkB inh
COc1cc(C(=O)N/N=C/C2CC=CCC2)cc(OC)c1OC (stereo unspecified) | 3.1 | -8.3 | 4.2 | 107.5* | · | 3.3
Cc1ccc(S(=O)(=O)N(C)C[C@H]2Oc3ccc(NC(=O)C4CCCCC4)cc3CC(=O)N([C@@H](C)CO)C[C@H]2C)cc1 | · | · | · | · | 7.3 | ·
O=C(C[C@H]1C[C@H](C(=O)N2CCCCC2)[C@@]2(CCc3ccccc3)c3[nH]c4ccc(Cl)cc4c3CCN2C1=O)NCCc1ccccn1 | 32.6 | · | · | · | · | 20.1
COc1ccc(NC(=O)CSc2ncccc2C(=O)OC(C)C)cc1OC | 86.5* | · | 3.3 | 20.3 | · | 20.5
Cc1ccccc1-c1ccc([C@H]2[C@@H](CO)N3CCCCN(C(=O)Nc4cccc(F)c4)C[C@H]23)cc1 | · | 99.9* | · | · | 67.0* | ·
CN1CCN(CC(=O)Nc2nc3c(s2)CCCC3)CC1 | 8.7 | 12.6 | -16.7 | -18.1 | 5.8 | -0.7
Cc1ccc(-c2ccc3c(c2)O[C@H](CN(C)Cc2cccnc2)[C@@H](C)CN([C@H](C)CO)S3(=O)=O)cc1 | · | · | 14.9 | · | 62.6* | ·
CC#CC[N+](C)(C)CCCCCCCCCC | · | 32.6 | -5.3 | -9.2 | 17.8 | 2.0
Cc1nnc(N2CCC(C(=O)N3CCCCC3)CC2)c2nn(-c3ccc(Cl)cc3)c(C)c12 | 17.6 | · | · | 27.2 | · | -0.1
COc1ccccc1CNC(=O)C[C@H]1CC[C@@H]2[C@H](COC[C@@H](O)CN2C(=O)Nc2ccc(F)cc2)O1 | · | 1.6 | -6.5 | · | -3.2 | ·
CN1CCN(C(=O)c2cc3c(c(-c4cccc(-c5cccc(F)c5)c4)n2)[C@@H](CCO)N(S(=O)C(C)(C)C)C3)CC1 (stereo partly specified) | · | 5.3 | 12.4 | · | -12.2 | ·
C=CC[n+]1c(-c2ccc(OC)c(OC)c2)csc1NNC(=O)Nc1ccccc1 | 90.5* | · | 1.2 | 9.9 | · | 38.1
O=c1cc(-c2ccccc2)[nH]c2ccc(F)cc12 | 18.1 | 11.3 | -4.4 | 86.6* | 57.7* | ?
C[C@H]1CCCCO[C@@H](CN(C)Cc2ccccc2)[C@@H](C)CN([C@@H](C)CO)C(=O)c2cc(NS(=O)(=O)c3ccc(Cl)cc3)ccc2O1 | · | 74.8* | -9.3 | · | 5.0 | ·
N#C[C@H]1[C@H](c2ccc(C#Cc3ccccc3F)cc2)[C@@H](CO)N1C(=O)C1CC1 | · | 12.2 | 6.1 | · | 19.1 | ·
C=CC[n+]1c(-c2ccccc2)csc1NC(C)(C)C | -8.5 | 12.5 | -4.4 | -1.5 | 5.9 | -5.8
COc1ccc(-c2cc3nc(C)c(CCC(=O)NCc4ccco4)c(C)n3n2)c(OC)c1 | 12.4 | · | -5.4 | 15.1 | · | 6.4
CO[C@H]1CN(C)C(=O)c2cc(NC(=O)c3cc(C)on3)ccc2OC[C@H](C)N(C(=O)C2CC2)C[C@@H]1C | · | · | 6.0 | · | 0.4 | ·
CN=c1scc(C)n1/N=C/c1ccc(O)c(O)c1O | -16.3 | · | 8.4 | -24.7 | · | 3.6
C[C@@H]1CCCCO[C@@H](CN(C)S(=O)(=O)c2ccccc2)[C@@H](C)CN([C@@H](C)CO)C(=O)c2cc(NC(=O)Nc3ccc4c(c3)OCO4)ccc2O1 | · | -16.5 | -2.4 | · | -6.0 | ·
O=C(N[C@@H]1CC[C@@H](CCNC(=O)C2CCCCC2)O[C@H]1CO)c1ccncc1 | · | -0.2 | -13.0 | · | 0.8 | ·
Cc1cc(C(=O)Nc2cccc3c2O[C@H](CN(C)C(=O)Nc2ccc(F)cc2)[C@H](C)CN([C@@H](C)CO)C3=O)n(C)n1 | · | 1.7 | · | · | -5.0 | ·
CC(=O)N1c2ccc(S(=O)(=O)N3CCC(C(=O)N4CCN(c5cc(Cl)ccc5C)CC4)CC3)cc2CC1C (stereo unspecified) | 89.1* | 23.8 | 3.9 | -4.0 | 15.5 | 11.9
COc1ccc(NC(=O)Cn2c(=O)n(CC3CCCO3)c(=O)c3cc(OC)c(OC)cc32)c(OC)c1 (stereo unspecified) | 3.8 | -4.6 | -0.3 | -3.4 | 1.5 | 0.6
O=S(=O)(c1cccc(F)c1)N1CC[C@@H]2[C@H]1c1cc(-c3cccc(F)c3)ccc1N[C@@H]2CO | · | 51.0 | 23.9 | · | 5.8 | ·
O=C(C=Cc1ccccc1)CC(c1ccccc1)N1CCOCC1 (stereo unspecified) | 23.9 | 25.4 | 7.3 | · | 58.9* | -48.7
COc1ccc(CNC(=O)C[C@@H]2CC[C@@H]3[C@H](COc4ccc(NC(C)=O)cc4C(=O)N3C)O2)cc1 | · | 7.6 | -1.6 | · | 4.3 | ·
